This note sets out measurements from ChEMBL document CHEMBL1139341 (J Med Chem, 2009).

The source made the active and inactive calls. No cut-off for these calls is given here. Starred links: 1 amine or outer side, 2 acyl side, 3 side chain; linkers in the order of their positions; H or OH if unused. Positions of bridges follow the written chain, without caps; N, C: chain ends. Non-standard residues stand in square brackets, D forms with d. Residues, ends and D or L forms follow the SMILES beside them. Phe(Nα-(CH2)3CO) = O=C([C@H](Cc1ccccc1)N(CCCC(=O)[*:3])[*:1])[*:2]; N(2-aminoethyl)Phe = O=C([C@H](Cc1ccccc1)N(CCN[*:3])[*:1])[*:2]

Assay [1] addresses Somatostatin receptor type 1 (Homo sapiens, UniProt P30872). Nature of the assay: Displacement of [125I]-[Leu8, DTrp22, Tyr25]-somatostatin-28 from human recombinant sst1 receptor expressed in chinese hamster CCL39 cells. It is filed as cell-based. The method, boiled down:
(§1)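 Competitive displacement on membrane pellet sections from cells expressing each human sst subtype. The radioligand was [¹²⁵I]-[Leu⁸,D-Trp²²,Tyr²⁵]-somatostatin-28 at 15000 cpm/100 µL. Unlabeled compounds were tested from 0.1 to 1,000 nmol/L, with somatostatin-28 run in parallel over the same range. IC₅₀ was calculated from displacement.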
On the technique in general: Loss of bound radioactivity is the signal in a displacement assay; it reports binding, not function.

Assay [2] addresses Somatostatin receptor type 2 (Homo sapiens, UniProt P30874). Nature of the assay: Displacement of [125I]-[Leu8, DTrp22, Tyr25]-somatostatin-28 from human recombinant sst2 receptor expressed in chinese hamster CCL39 cells. The format is cell-based. A digest of the protocol:
as §1

Assay [3] has as its target Somatostatin receptor type 3 (Homo sapiens, UniProt P32745). The experiment in a line: Displacement of [125I]-[Leu8, DTrp22, Tyr25]-somatostatin-28 from human recombinant sst3 receptor expressed in chinese hamster CCL39 cells. It is filed as cell-based. A digest of the protocol:
as §1

For assay [4], the target named is Somatostatin receptor type 4 (Homo sapiens, UniProt P31391). Nature of the assay: Displacement of [125I]-[Leu8, DTrp22, Tyr25]-somatostatin-28 from human recombinant sst4 receptor expressed in chinese hamster CCL39 cells. It is filed as cell-based. The method, boiled down:
as §1

The target of assay [5] is T1, Somatostatin receptor type 5 (Homo sapiens, UniProt P35346). The experiment in a line: Displacement of [125I]-[Leu8, DTrp22, Tyr25]-somatostatin-28 from human recombinant sst5 receptor expressed in chinese hamster CCL39 cells. It is filed as cell-based. A digest of the protocol:
as §1

The next assay is filed under the species Homo sapiens. Nature of the assay: Selectivity for human recombinant sst5 receptor over human recombinant sst4 receptor.
Assay [6] has as its target T1, Somatostatin receptor type 5. The experiment in a line: Agonist activity at human recombinant sst5 receptor expressed in chinese hamster CCL39 cells assessed stimulation of [35S]GTP-gamma-S-binding. It is filed as functional, cell-based. The method, boiled down:
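CCL-sst₅ cells grown in DMEM/Ham's F-12 (1:1) with 10% FBS, penicillin/streptomycin and 400 µg/mL G418 at 37 °C, 5% CO₂. Binding was run on 20 µm cryostat sections of membrane pellets. Sections were preincubated 10 min at room temperature in Tris-HCl buffer (pH 8.2) with BSA, bacitracin and MgCl₂. They then went 30 min in the same buffer plus 50 µM GDP.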

Chain of Somatostatin receptor type 1 (P30872 whole entry): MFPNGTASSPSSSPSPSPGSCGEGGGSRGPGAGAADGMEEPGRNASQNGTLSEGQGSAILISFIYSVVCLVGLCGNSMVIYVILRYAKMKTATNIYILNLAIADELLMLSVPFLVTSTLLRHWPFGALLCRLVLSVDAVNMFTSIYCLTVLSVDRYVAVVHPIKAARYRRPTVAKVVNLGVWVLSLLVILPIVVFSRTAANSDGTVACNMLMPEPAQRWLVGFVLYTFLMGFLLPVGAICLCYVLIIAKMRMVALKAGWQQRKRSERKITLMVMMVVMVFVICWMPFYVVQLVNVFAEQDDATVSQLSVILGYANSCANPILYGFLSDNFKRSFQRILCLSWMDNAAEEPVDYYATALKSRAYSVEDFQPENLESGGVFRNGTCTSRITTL
Chain of Somatostatin receptor type 4 (P31391 whole entry): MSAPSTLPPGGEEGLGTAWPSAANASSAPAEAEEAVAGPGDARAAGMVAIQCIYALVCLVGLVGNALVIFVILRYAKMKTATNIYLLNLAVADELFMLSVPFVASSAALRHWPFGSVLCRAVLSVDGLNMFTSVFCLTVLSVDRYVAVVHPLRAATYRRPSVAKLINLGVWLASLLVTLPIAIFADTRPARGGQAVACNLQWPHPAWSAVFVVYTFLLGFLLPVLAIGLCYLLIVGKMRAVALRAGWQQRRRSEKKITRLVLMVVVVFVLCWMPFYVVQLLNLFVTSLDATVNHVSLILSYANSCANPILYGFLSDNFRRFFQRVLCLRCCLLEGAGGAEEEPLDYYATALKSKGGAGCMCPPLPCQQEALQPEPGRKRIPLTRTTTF
T1 sequence (P35346 whole entry): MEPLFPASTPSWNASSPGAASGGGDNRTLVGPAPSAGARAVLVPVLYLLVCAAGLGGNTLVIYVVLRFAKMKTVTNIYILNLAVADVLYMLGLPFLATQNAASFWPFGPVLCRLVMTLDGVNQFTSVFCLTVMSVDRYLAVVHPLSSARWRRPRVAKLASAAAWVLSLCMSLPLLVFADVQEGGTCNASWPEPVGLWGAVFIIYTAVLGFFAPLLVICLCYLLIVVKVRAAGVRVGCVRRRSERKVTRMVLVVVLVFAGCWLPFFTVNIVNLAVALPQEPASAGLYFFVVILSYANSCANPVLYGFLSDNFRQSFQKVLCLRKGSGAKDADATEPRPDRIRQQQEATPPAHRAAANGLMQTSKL
Chain of Somatostatin receptor type 2 (P30874 whole entry): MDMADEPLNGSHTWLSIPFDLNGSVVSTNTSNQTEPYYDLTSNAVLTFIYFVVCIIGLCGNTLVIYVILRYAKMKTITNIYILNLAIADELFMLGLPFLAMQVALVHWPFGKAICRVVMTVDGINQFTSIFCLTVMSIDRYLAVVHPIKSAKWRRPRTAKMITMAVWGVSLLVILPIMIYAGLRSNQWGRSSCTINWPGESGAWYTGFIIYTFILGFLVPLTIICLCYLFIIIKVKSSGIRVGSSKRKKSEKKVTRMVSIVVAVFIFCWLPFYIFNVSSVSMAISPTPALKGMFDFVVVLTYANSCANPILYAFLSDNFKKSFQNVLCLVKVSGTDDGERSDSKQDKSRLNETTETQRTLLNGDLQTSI
Chain of Somatostatin receptor type 3 (P32745 whole entry): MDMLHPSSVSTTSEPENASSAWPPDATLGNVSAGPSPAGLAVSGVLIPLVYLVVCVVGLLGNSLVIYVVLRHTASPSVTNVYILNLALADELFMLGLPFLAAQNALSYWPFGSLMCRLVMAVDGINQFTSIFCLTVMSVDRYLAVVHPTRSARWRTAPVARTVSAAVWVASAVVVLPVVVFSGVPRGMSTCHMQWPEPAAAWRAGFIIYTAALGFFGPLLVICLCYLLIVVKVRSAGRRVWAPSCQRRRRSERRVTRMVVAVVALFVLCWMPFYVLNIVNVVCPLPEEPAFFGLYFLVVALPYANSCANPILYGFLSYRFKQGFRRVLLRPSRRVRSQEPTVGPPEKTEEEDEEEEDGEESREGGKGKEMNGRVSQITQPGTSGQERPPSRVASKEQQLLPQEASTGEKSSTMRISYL

With `NCCCC[C@@H](C(=O)NCc1ccccc1)N1Cc2[nH]c3ccccc3c2C[C@@H](NC(=O)C2CCN(C(=O)c3ccccc3)CC2)C1=O`, the IC50 (usually the point on the concentration scale where inhibition reaches its midpoint) amounted to 89 nM in assay [1]; 2.1 nM in assay [2]; 119 nM in assay [3]; 6.9 nM in assay [4]; 1.4 nM in assay [5].
Turning to `CC(=O)N[C@@H]1Cc2c([nH]c3ccccc23)CN([C@@H](CCCCN)C(=O)NCc2ccccc2)C1=O`, the IC50 was 253 nM in assay [1]; 292 nM in assay [2]; > 1000 nM in assay [3]; 7 nM in assay [4]; 5 nM in assay [5].
As to `C[C@H](NC(=O)[C@H](CCCCN)N1Cc2[nH]c3ccccc3c2C[C@@H](NC(=O)Cc2ccccc2)C1=O)c1ccccc1`, the IC50 was found to be 183 nM in assay [1]; 452 nM in assay [2]; 300 nM in assay [3]; 1 nM in assay [4]; 3.2 nM in assay [5].
`CS(=O)(=O)N1CC2(CCN(C(=O)N[C@@H]3Cc4c([nH]c5ccccc45)CN([C@@H](CCCCN)C(=O)NCc4ccccc4)C3=O)CC2)c2ccccc21`: the IC50 in assay [1] was 837 nM; in assay [2] it was 327 nM; in assay [3], 316 nM; in assay [4] it was 2.1 nM; in assay [5], 8 nM.
Turning to `NCCCC[C@@H](C(=O)NCc1ccccc1)N1Cc2[nH]c3ccccc3c2C[C@@H](NC(=O)N2CCN(S(=O)(=O)c3ccccc3)CC2)C1=O`, the IC50 in assay [1] was determined as 372 nM; in assay [2] it was 4.2 nM; in assay [3] it was 260 nM; in assay [4], 59 nM; in assay [5], 3.5 nM.
As to `NCCCC[C@@H](C(=O)NCc1ccccc1)N1Cc2[nH]c3ccccc3c2C[C@@H](NC(=O)C(c2ccccc2)c2ccccc2)C1=O`, the IC50 in assay [1] was 247 nM; in assay [2], 242 nM; in assay [3], > 500 nM; in assay [4], 14 nM; in assay [5], 8.8 nM.
The like results for `COC(=O)[C@H](CCCCN)N1Cc2[nH]c3ccccc3c2C[C@@H](NC(=O)Cc2ccccc2)C1=O` were, in that order, 962 nM, 290 nM, 400 nM, 2.4 nM and 13 nM.
As for `NCCCC[C@@H](C(=O)NCc1ccccc1)N1Cc2[nH]c3ccccc3c2C[C@@H](NC(=O)N2CCC(n3c(=O)[nH]c4ccccc43)CC2)C1=O`, the IC50 came to 76 nM in assay [1]; 0.73 nM in assay [2]; 3.9 nM in assay [3]; 4.4 nM in assay [4]; 0.86 nM in assay [5].
On to `C[C@@H](O)[C@@H](CO)NC(=O)[C@@H]1C/C=C/C[C@H](NC(=O)[C@H](N)Cc2ccccc2)C(=O)N[C@@H](Cc2ccccc2)C(=O)N[C@H](Cc2c[nH]c3ccccc23)C(=O)N[C@@H](CCCCN)C(=O)N[C@@H](Cc2ccc(OCc3ccccc3)cc2)C(=O)N1`, for which the IC50 in assay [5] was 12 nM. For the same molecule, the fold change (FC) in the assay listed under Homo sapiens is 24.
On the same counts, the results for `NCc1cccc(C[C@@H]2O[C@@H](CC(=O)NCc3ccccc3F)C(=O)N(Cc3ccc(-c4ccccc4)cc3)c3ccccc32)c1` are 0.3 nM and 200.
`C[C@H](N)COC(=O)[C@@H](CCCCN)NC(=O)Cc1c(-c2ccc3ccccc3c2)[nH]c2c1ccc1ccccc12`: in assay [5], the IC50 is 0.4 nM.
For `CC(C)[C@@H]1NC(=O)[C@H](CCCCN)NC(=O)[C@H](Cc2c[nH]c3ccccc23)NC(=O)[C@H](Cc2ccc(O)cc2)NC(=O)[C@H](Cc2ccccc2)NCCNC(=O)CCCN([C@@H](Cc2ccccc2)C(=O)N[C@H](C(N)=O)[C@@H](C)O)C1=O` (H-[N(2-aminoethyl)Phe]YWKV[Phe(Nα-(CH2)3CO)]T-NH2; lactam 1-6), in the assay filed under Homo sapiens, the fold change (FC) is 24.
For `NCCCC[C@H](C(=O)NCc1ccccc1)N1Cc2[nH]c3ccccc3c2C[C@@H](NC(=O)Cc2ccccc2)C1=O`, the IC50 in assay [1] was > 1000 nM; in assay [2], > 1000 nM; in assay [3], 910 nM; in assay [4], 56 nM; in assay [5] it was 25 nM.
As for `CC(=O)N[C@@H]1Cc2c([nH]c3ccccc23)CN([C@@H](CCCCN)C(=O)NCCc2ccccc2)C1=O`, the IC50 in assay [1] was 105 nM; in assay [2], > 1000 nM; in assay [3], 515 nM; in assay [4], 7 nM; in assay [5], 0.56 nM. Moreover, in assay [6], the result was Active. For the same molecule, the fold change (FC) in the assay filed under Homo sapiens was 10.
On to `NCCCC[C@@H](C(=O)NCc1ccccc1)N1Cc2[nH]c3ccccc3c2C[C@@H](NC(=O)c2ccc(-c3ccccc3)cc2)C1=O`, for which the IC50 is > 1000 nM in assay [1]; 12 nM in assay [2]; 54 nM in assay [3]; 161 nM in assay [4]; 16 nM in assay [5].
On to `NCCCC[C@@H](C(=O)NCc1cccc2ccccc12)N1Cc2[nH]c3ccccc3c2C[C@@H](NC(=O)Cc2ccccc2)C1=O`, for which the IC50 in assay [1] was 387 nM; in assay [2], 215 nM; in assay [3], 105 nM; in assay [4] it was 17 nM; in assay [5] it was 3.5 nM.
On the same counts, the results for `NCCCC[C@@H](C(=O)NCc1ccccc1)N1Cc2[nH]c3ccccc3c2C[C@@H](NC(=O)N2CCC3(CCc4ccccc43)CC2)C1=O` are 379 nM, 2.1 nM, 9.1 nM, 35 nM and 2.9 nM.
`NCCCC[C@@H](C(=O)NCc1ccccc1)N1Cc2[nH]c3ccccc3c2C[C@@H](NC(=O)CCc2ccccc2)C1=O`: the half-inhibitory concentration (IC50) stood at 54 nM in assay [1]; 10 nM in assay [2]; 153 nM in assay [3]; 8.1 nM in assay [4]; 3.4 nM in assay [5].
`NCCCC[C@@H](C(=O)NCCc1ccccc1)N1Cc2[nH]c3ccccc3c2C[C@@H](NC(=O)Cc2ccccc2)C1=O`: the IC50 in assay [1] worked out at 75 nM; in assay [2], 183 nM; in assay [3] it was 50 nM; in assay [4] it was 2.4 nM; in assay [5], 0.6 nM. Also, the outcome in assay [6] was Active.
In the case of `NCCCC[C@@H](C(=O)NCc1ccccc1)N1Cc2[nH]c3ccccc3c2C[C@@H](NC(=O)c2ccc(Cl)cc2)C1=O`, the IC50 in assay [1] came to 38 nM; in assay [2] it was 22 nM; in assay [3], 162 nM; in assay [4] it was 2.3 nM; in assay [5], 3.7 nM.
The like results for `C[C@@H](NC(=O)[C@H](CCCCN)N1Cc2[nH]c3ccccc3c2C[C@@H](NC(=O)Cc2ccccc2)C1=O)c1ccccc1` were, in that order, 630 nM, 770 nM, 403 nM, 14 nM and 50 nM.
On the same counts, the results for `NCCCC[C@@H](C(=O)NCc1ccccc1)N1Cc2[nH]c3ccccc3c2C[C@@H](NC(=O)c2ccccc2)C1=O` are 27 nM, 103 nM, 182 nM, 1.3 nM and 1.8 nM.
